According to ChEMBL document CHEMBL4014276, “Diphenylurea derivatives for combating methicillin- and vancomycin-resistant Staphylococcus aureus” (Eur J Med Chem, 2017):
Converted amounts (≈) assume the structure as drawn. The source made the active and inactive calls. No cut-off for these calls is given here.

Columns and labels:
[1] = Intrinsic clearance in human liver microsomes in absence of NADPH by LC-MS/MS method; type: ADME, microsome; conditions: read-out: CLH
[2] = Apparent permeability across basolateral to apical side in human Caco2 cells at 10 uM after 2 hrs by LC-MS/MS method; type: ADME, cell-based; conditions: Caco-2
[3] = Apparent permeability across apical to basolateral side in human Caco2 cells at 10 uM after 2 hrs by LC-MS/MS method; type: ADME, cell-based; conditions: Caco-2
[4] = Intrinsic clearance in human liver microsomes in presence of NADPH by LC-MS/MS method; type: ADME, microsome; conditions: read-out: CLH
Staphylococcus aureus [5] = experiment: Bactericidal activity against methicillin-resistant Staphylococcus aureus USA400 NRS123 clinical isolate assessed as disruption of bacterial membrane by measuring leakage of 280 nM absorbing material at 5 times MIC after 30 mins by spectrophotometric method; type: functional
Staphylococcus aureus [6] = experiment: Bactericidal activity against methicillin-resistant Staphylococcus aureus USA200 NRS383 clinical isolate after 18 hrs by broth microdilution method; type: functional; conditions: USA200 NRS383, 18 h
Outline: (§1)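 From MIC wells without visible growth, 5 uL spotted onto Tryptic soy agar, incubated 37 °C for at least 18 h; MBC taken as lowest concentration giving 99.9% growth inhibition.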

Staphylococcus aureus [7] = experiment: Antibacterial activity against methicillin-resistant Staphylococcus aureus USA100 NRS382 clinical isolate after 20 hrs by broth microdilution method; type: functional; conditions: USA100 NRS382, 20 h
Outline: (§2)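 CLSI broth microdilution in cation-adjusted Mueller Hinton broth; compounds serially diluted, triplicate samples; 37 °C, 20 h. MIC read visually as lowest concentration with no visible growth; mean of triplicate determinations reported.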

Staphylococcus aureus [8] = experiment: Bactericidal activity against Staphylococcus aureus RN4220 NRS107 clinical isolate after 18 hrs by broth microdilution method; type: functional; conditions: RN4220 NRS107, 18 h; outline: as §1
Staphylococcus aureus [9] = experiment: Antibacterial activity against methicillin-resistant Staphylococcus aureus USA400 infected in Caenorhabditis elegans AU37 harboring (sek-1(km4);glp-4(bn2)I) mutant assessed as reduction in colony forming units at 10 ug/ml after 20 hrs by microscopic method relative to control; type: functional; parameters: scale not given: the % may be the effect or the level left
Outline: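 C. elegans AU37 L4/adult worms infected on MRSA USA400 lawn 6 h, washed in M9; 15-25 worms per well treated with 10 µg/mL in triplicate for 20 h, PBS negative control; worms lysed with silicon carbide, plated on TSA with 5 µg/mL nalidixic acid, 37 °C 18 h; CFU per worm, Student's t-test with Holm-Sidak correction.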

Staphylococcus aureus [10] = experiment: Bactericidal activity against methicillin-resistant Staphylococcus aureus USA400 NRS123 clinical isolate after 18 hrs by broth microdilution method; type: functional; conditions: USA400 NRS123, 18 h; outline: as §1
Staphylococcus aureus [11] = experiment: Bactericidal activity against methicillin-resistant Staphylococcus aureus USA100 NRS382 clinical isolate after 18 hrs by broth microdilution method; type: functional; conditions: USA100 NRS382, 18 h; outline: as §1
Staphylococcus aureus [12] = experiment: Bactericidal activity against methicillin-resistant Staphylococcus aureus USA400 assessed as time required to reduce log10CFU of bacterial load at 4 times MIC by time kill assay; type: functional
Staphylococcus aureus [13] = experiment: Bactericidal activity against methicillin-resistant Staphylococcus aureus USA300 NRS384 clinical isolate after 18 hrs by broth microdilution method; type: functional; conditions: USA300 NRS384, 18 h; outline: as §1
Staphylococcus aureus [14] = experiment: Bactericidal activity against vancomycin-resistant Staphylococcus aureus VRSA4 after 18 hrs by broth microdilution method; type: functional; conditions: VRSA4, 18 h; outline: as §1
Staphylococcus aureus [15] = experiment: Bactericidal activity against vancomycin-resistant Staphylococcus aureus VRSA10 after 18 hrs by broth microdilution method; type: functional; conditions: VRSA10, 18 h; outline: as §1
Staphylococcus aureus [16] = experiment: Antibacterial activity against vancomycin-resistant Staphylococcus aureus VRSA4 after 20 hrs by broth microdilution method; type: functional; conditions: VRSA4, 20 h; outline: as §2
Staphylococcus aureus [17] = experiment: Bactericidal activity against methicillin-resistant Staphylococcus aureus USA400 infected in mouse J774 cells assessed as reduction in colony forming units at 16 ug/ml after 24 hrs by time kill assay relative to control; type: functional
Outline: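 J774 murine macrophages in DMEM/10% FBS infected with MRSA USA400 at MOI ~100:1 for 1 h, extracellular bacteria killed with gentamicin 50 µg/mL; treated at 16 µg/mL in triplicate; after 4, 8 or 24 h cells washed, lysed with 0.1% Triton X-100, plated for CFU; percent reduction versus untreated, t-test.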

Staphylococcus aureus [18] = experiment: Bactericidal activity against methicillin-resistant Staphylococcus aureus USA400 NRS123 clinical isolate assessed as disruption of bacterial membrane by measuring leakage of 260 nM absorbing material at 5 times MIC after 30 mins by spectrophotometric method; type: functional
Staphylococcus aureus [19] = experiment: Antibacterial activity against vancomycin-resistant Staphylococcus aureus VRSA10 after 20 hrs by broth microdilution method; type: functional; conditions: VRSA10, 20 h; outline: as §2
[20] = Half life in human liver microsomes in presence of NADPH by LC-MS/MS method; type: ADME, microsome
[21] = Half life in human liver microsomes in absence of NADPH by LC-MS/MS method; type: ADME, microsome

`CC(=O)CC(c1ccccc1)c1c(O)c2ccccc2oc1=O` (stereo not drawn) [WARFARIN] gave a microsomal CLint [1] of under 9.6 µL/min/mg, a Papp B→A at 2 h, 10 µM [2] of 20.3 ×10⁻⁶ cm/s and a Papp A→B at 2 h, 10 µM [3] of 27.7 ×10⁻⁶ cm/s. The microsomal CLint [4] was under 9.6 µL/min/mg.
For `CN[C@H](CC(C)C)C(=O)N[C@H]1C(=O)N[C@@H](CC(N)=O)C(=O)N[C@H]2C(=O)N[C@H]3C(=O)N[C@H](C(=O)N[C@H](C(=O)O)c4cc(O)cc(O)c4-c4cc3ccc4O)[C@H](O)c3ccc(c(Cl)c3)Oc3cc2cc(c3O[C@@H]2O[C@H](CO)[C@@H](O)[C@H](O)[C@H]2O[C@H]2C[C@](C)(N)[C@H](O)[C@H](C)O2)Oc2ccc(cc2Cl)[C@H]1O` [VANCOMYCIN], the Activity (Staphylococcus aureus [5]) was “inactive”, the MBC (Staphylococcus aureus [6]) was 0.5 µg/mL (≈ 0.345 µM) and the MIC (Staphylococcus aureus [7]) was under 1 µg/mL. The MBC (Staphylococcus aureus [8]) was 1 µg/mL (≈ 0.69 µM), the Activity (Staphylococcus aureus [9]) was 25% and the MBC (Staphylococcus aureus [10]) was 0.5 µg/mL (≈ 0.345 µM). For the same compound, the MBC (Staphylococcus aureus [11]) was under 1 µg/mL, the Time (Staphylococcus aureus [12]) was 24 h and the MBC (Staphylococcus aureus [13]) was 1 µg/mL (≈ 0.69 µM). The MBC (Staphylococcus aureus [14]) was over 128 µg/mL, the MBC (Staphylococcus aureus [15]) was over 128 µg/mL and the MIC (Staphylococcus aureus [16]) was over 128 µg/mL. The Activity (Staphylococcus aureus [17]) was “inactive”, the Activity (Staphylococcus aureus [18]) was “inactive” and the MIC (Staphylococcus aureus [19]) was over 128 µg/mL.
`Cc1ncc2n1-c1ccc(Cl)cc1C(c1ccccc1F)=NC2` [MIDAZOLAM] showed a half-life [20] of 5.7 min, a microsomal CLint [1] of under 9.6 µL/min/mg and a half-life [21] of over 240 min. The microsomal CLint [4] was 402 µL/min/mg.
